The source of these data is ChEMBL document CHEMBL1146088 (J Med Chem, 2006).

Molecules are shown by their SMILES.

Experiment [1] has as its target T1, Transient receptor potential cation channel subfamily V member 1 (Homo sapiens, UniProt Q8NER1). Description: Maximal agonist activity on human recombinant TRPV1-mediated enhancement of intracellular calcium concentration in HEK293 cells at 10 uM. The experiment is classed as functional, cell-based. An outline of the steps:
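Fluo-3-loaded HEK-293 cells overexpressing human TRPV1, in Tyrode pH 7.4 at 25 °C, fluorescence ex 488/em 540 nm. Compound at 10 µM. Peak rise in intracellular Ca2+ expressed as percent of the response to ionomycin (4 µM).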
For orientation: A change in cytosolic calcium serves as a functional read-out for many receptors and channels.

In another experiment the test system is RBL-2H3. Description: Inhibition of AEA uptake in RBL2H3 cells. The class given is functional, cell-based, Rattus norvegicus, Wistar. The essentials:
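RBL-2H3 cells incubated 5 min at 37 °C with [14C]AEA (2.4 µM, 10 000 cpm), with or without varying inhibitor concentrations. Medium extracted with CHCl3/CH3OH 2:1. Residual [14C]AEA in the lyophilized organic phase was measured by scintillation counting as an index of uptake.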

Experiment [2] addresses T1, Transient receptor potential cation channel subfamily V member 1. Description: Agonist activity on human recombinant TRPV1-mediated enhancement of intracellular calcium concentration in HEK293 cells. The experiment is classed as functional, cell-based. The essentials: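 HEK-293 cells stably overexpressing human TRPV1, plated on poly-L-lysine the day before. Loaded 2 h at 25 °C with 4 µM Fluo-3 methyl ester (0.04% Pluronic), washed, trypsinized and resuspended in Tyrode pH 7.4. Stirred-cuvette fluorescence (ex 488/em 540 nm) at 25 °C, read before and after compound at various concentrations. EC50 is the concentration giving half-maximal stimulation.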

The species named for a further experiment is Rattus norvegicus. Description: Metabolic stability in rat brain membrane assessed by inhibition of AEA hydrolysis. The experiment is classed as ADME. The essentials:
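Mixture extracted with 2 volumes CHCl3/CH3OH 2:1. [14C]ethanolamine in the aqueous phase counted by scintillation. Value is the concentration giving 50% inhibition of hydrolysis.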

In another experiment the target is Cannabinoid receptor 1 (Homo sapiens, UniProt P21554). Description: Binding affinity to human recombinant CB1 receptor expressed in COS cells. The class given is cell-based.
Chain of Cannabinoid receptor 1 (P21554 whole entry): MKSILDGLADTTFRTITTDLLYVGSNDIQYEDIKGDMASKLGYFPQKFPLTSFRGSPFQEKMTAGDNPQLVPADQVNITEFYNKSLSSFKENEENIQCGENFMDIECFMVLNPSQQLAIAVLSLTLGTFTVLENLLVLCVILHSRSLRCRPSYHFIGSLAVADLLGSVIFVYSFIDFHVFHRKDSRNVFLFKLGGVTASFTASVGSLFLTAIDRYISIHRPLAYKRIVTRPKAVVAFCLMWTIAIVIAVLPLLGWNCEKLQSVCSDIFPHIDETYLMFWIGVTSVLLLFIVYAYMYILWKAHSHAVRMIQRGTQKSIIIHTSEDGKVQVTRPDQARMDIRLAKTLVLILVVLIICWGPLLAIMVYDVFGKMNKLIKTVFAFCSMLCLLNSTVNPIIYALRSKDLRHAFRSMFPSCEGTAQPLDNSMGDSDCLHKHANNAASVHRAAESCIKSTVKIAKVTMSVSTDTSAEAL
A further experiment concerns the target Cannabinoid receptor 2 (Homo sapiens, UniProt P34972). Description: Binding affinity to human recombinant CB2 receptor expressed in COS cells. The class given is cell-based.
The mark [3] stands for this setting: Rattus norvegicus, Wistar, RBL-2H3, read-out: IC50.
[4] abbreviates: Rattus norvegicus, Brain, read-out: IC50.

T1 sequence (Q8NER1 whole entry): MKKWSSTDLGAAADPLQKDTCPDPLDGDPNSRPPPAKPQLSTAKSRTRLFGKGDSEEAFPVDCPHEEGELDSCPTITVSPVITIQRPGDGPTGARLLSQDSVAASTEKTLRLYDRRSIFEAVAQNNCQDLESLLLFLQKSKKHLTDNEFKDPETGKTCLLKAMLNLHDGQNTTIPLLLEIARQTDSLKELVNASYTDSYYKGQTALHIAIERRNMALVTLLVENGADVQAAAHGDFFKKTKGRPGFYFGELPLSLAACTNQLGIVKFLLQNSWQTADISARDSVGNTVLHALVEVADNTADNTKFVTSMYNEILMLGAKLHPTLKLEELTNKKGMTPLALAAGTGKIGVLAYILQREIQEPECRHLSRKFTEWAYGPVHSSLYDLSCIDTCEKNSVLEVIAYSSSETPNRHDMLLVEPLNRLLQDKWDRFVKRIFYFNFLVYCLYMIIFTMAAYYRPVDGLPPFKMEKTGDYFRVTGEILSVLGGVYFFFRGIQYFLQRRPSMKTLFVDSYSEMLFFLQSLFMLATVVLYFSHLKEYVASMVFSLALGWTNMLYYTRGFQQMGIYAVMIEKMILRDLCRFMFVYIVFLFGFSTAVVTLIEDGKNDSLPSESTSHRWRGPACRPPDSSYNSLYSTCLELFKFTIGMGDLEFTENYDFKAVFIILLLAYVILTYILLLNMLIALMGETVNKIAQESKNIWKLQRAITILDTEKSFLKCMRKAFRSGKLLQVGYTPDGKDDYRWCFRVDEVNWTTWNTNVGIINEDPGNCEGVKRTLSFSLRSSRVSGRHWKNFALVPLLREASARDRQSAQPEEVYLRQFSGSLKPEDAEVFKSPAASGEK
Chain of Cannabinoid receptor 2 (P34972 whole entry): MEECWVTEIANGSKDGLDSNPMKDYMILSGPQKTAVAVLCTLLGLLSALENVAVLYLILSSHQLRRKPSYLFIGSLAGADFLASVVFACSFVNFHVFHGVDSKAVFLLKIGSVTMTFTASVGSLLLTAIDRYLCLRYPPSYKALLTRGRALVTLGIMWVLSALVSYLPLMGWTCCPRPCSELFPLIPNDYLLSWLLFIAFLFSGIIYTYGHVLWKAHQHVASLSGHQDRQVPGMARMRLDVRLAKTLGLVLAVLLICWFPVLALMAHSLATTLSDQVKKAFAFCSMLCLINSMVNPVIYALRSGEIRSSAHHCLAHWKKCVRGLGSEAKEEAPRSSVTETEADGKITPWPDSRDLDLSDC

What is called Emax is the size of the effect at its maximum, as opposed to the concentration needed. Usually IC50 stands for the midpoint of a concentration-inhibition curve. As usually defined, the EC50 is the midpoint of the concentration-response curve. Regarding `CCCCC/C=C\C/C=C\C/C=C\C/C=C\CCCC(=O)NCCO` [ANANDAMIDE], the Emax in experiment [1] came out at 54.7%. The values for the IC50 with RBL-2H3 (setting [3]) and in the experiment filed under Rattus norvegicus (setting [4]) were 14.5 µM and 19 µM, respectively. Further, in experiment [2] (read-out: EC50), the EC50 turned out to be 0.49 µM.

What is called Ki is a dissociation constant, usually derived from enzyme kinetics or from competition with a known ligand. With `CCCCC/C=C\C/C=C\C/C=C\C/C=C\CCCC(=O)ONCCO`, the Emax in experiment [1] turned out to be 28%. The results for the IC50 in the experiment on RBL-2H3 (setting [3]) and in the experiment filed under Rattus norvegicus (setting [4]) were greater than 25 µM and greater than 50 µM, respectively. Besides, the figures for the Ki at Cannabinoid receptor 1 (read-out: Ki) and at Cannabinoid receptor 2 (read-out: Ki) were 3.5 µM and 2.4 µM, respectively.

As for `CCCCCCCC/C=C\CCCCCCCC(=O)N(O)CCO`, the maximal response (Emax) in experiment [1] is 53.5%. For the same molecule, the IC50 is 20 µM in the experiment on RBL-2H3 (setting [3]) and greater than 50 µM in the experiment listed under Rattus norvegicus (setting [4]). In addition, the EC50 in experiment [2] (read-out: EC50) is 0.4 µM. Moreover, the results for the Ki at Cannabinoid receptor 1 (read-out: Ki) and at Cannabinoid receptor 2 (read-out: Ki) were greater than 10 µM and 5.4 µM, respectively.

Regarding `CCCCCCCCCCCCCCCC(=O)N(O)CCO`, the maximal effect (Emax) in experiment [1] is 37%. Further, the IC50 in the experiment on RBL-2H3 (setting [3]) was greater than 25 µM; in the experiment listed under Rattus norvegicus (setting [4]), greater than 50 µM. The EC50 in experiment [2] (read-out: EC50) is 0.6 µM. Moreover, the Ki at Cannabinoid receptor 1 (read-out: Ki) and on Cannabinoid receptor 2 (read-out: Ki) was greater than 10 µM throughout.

For `CCCCCCCCCCCCCCCC(=O)NOCCO`, the Emax in experiment [1] was 11.2%. Besides, the IC50 is greater than 25 µM in the experiment on RBL-2H3 (setting [3]) and greater than 50 µM in the experiment filed under Rattus norvegicus (setting [4]). Also, the Ki on Cannabinoid receptor 1 (read-out: Ki) and on Cannabinoid receptor 2 (read-out: Ki) was greater than 10 µM in each case.

In the case of `CCCCCCCC/C=C\CCCCCCCC(=O)NCCO` [OLEOYLETHANOLAMIDE], in experiment [1], the Emax worked out at 50.1%. The IC50 was 20 µM with RBL-2H3 (setting [3]) and 23 µM in the experiment filed under Rattus norvegicus (setting [4]). In addition, in experiment [2] (read-out: EC50), the concentration giving a half-maximal response (EC50) was found to be 0.89 µM. The results for the Ki on Cannabinoid receptor 1 (read-out: Ki) and at Cannabinoid receptor 2 (read-out: Ki) were 1.1 µM and greater than 10 µM, respectively.

For `CCCCCCCCCCCCCCCC(=O)NCCO` [PALMIDROL], the IC50 entry in the experiment on RBL-2H3 (rbl-2h3) and in the experiment listed under Rattus norvegicus was “Not Active” throughout. Further, the EC50 result in experiment [2] (hek293) is given as “Not Active”. The Ki entry at Cannabinoid receptor 1 (cos) and on Cannabinoid receptor 2 (cos) was “Not Active” throughout.

On to `CCCCCCCC/C=C\CCCCCCCC(=O)NOCCO`, for which the Emax in experiment [1] amounted to 50%. Also, the IC50 is 22.5 µM in the experiment with RBL-2H3 (setting [3]) and greater than 50 µM in the experiment filed under Rattus norvegicus (setting [4]). Also, the EC50 in experiment [2] (read-out: EC50) is 0.32 µM. For the same molecule, the values for the Ki at Cannabinoid receptor 1 (read-out: Ki) and on Cannabinoid receptor 2 (read-out: Ki) were greater than 10 µM and 3.8 µM, respectively.

For the molecule `CCCCC/C=C\C/C=C\C/C=C\C/C=C\CCCC(=O)N(O)CCO`, the Emax in experiment [1] stood at 55.3%. For the same molecule, the results for the IC50 with RBL-2H3 (setting [3]) and in the experiment filed under Rattus norvegicus (setting [4]) were greater than 25 µM and greater than 50 µM, respectively. Moreover, the EC50 in experiment [2] (read-out: EC50) amounted to 0.26 µM. The figures for the Ki at Cannabinoid receptor 1 (read-out: Ki) and on Cannabinoid receptor 2 (read-out: Ki) were 3.9 µM and 1.9 µM, respectively.

Take `CCCCCCCCCCCCCCCC(=O)ONCCO`: the Emax in experiment [1] is 1.8%. For the same molecule, the IC50 in the experiment on RBL-2H3 (setting [3]) is greater than 25 µM; in the experiment listed under Rattus norvegicus (setting [4]), greater than 50 µM. Besides, the Ki on Cannabinoid receptor 1 (read-out: Ki) and at Cannabinoid receptor 2 (read-out: Ki) was greater than 10 µM each time.

Consider `CCCCCCCC/C=C\CCCCCCCC(=O)ONCCO`, for which the Emax in experiment [1] was determined as 14.3%. For the same molecule, the IC50 is greater than 25 µM with RBL-2H3 (setting [3]) and greater than 50 µM in the experiment filed under Rattus norvegicus (setting [4]). Moreover, the Ki is greater than 10 µM on Cannabinoid receptor 1 (read-out: Ki) and 8.6 µM at Cannabinoid receptor 2 (read-out: Ki).

For `CCCCC/C=C\C/C=C\C/C=C\C/C=C\CCCC(=O)NOCCO`, the Emax in experiment [1] is 58.5%. The figures for the IC50 in the experiment on RBL-2H3 (setting [3]) and in the experiment listed under Rattus norvegicus (setting [4]) were greater than 25 µM and 25 µM, respectively. Moreover, the EC50 in experiment [2] (read-out: EC50) is 0.25 µM. Besides, the inhibitory constant (Ki) on Cannabinoid receptor 1 (read-out: Ki) was 0.47 µM; on Cannabinoid receptor 2 (read-out: Ki), 0.081 µM.
